The text below walks through data of ChEMBL document CHEMBL5154946, “Optimization of Peptide Linker-Based Fluorescent Ligands for the Histamine H1 Receptor” (J Med Chem, 2022).

As a reminder, the pKb is −log10 of the Kb, conventionally taken in molar units. Broadly, the pKd is the negative decadic logarithm of the Kd, by convention in mol/L. What is called Ki is the equilibrium dissociation constant of an inhibitor or competing ligand from its target. Low readings indicate a stronger hold on the target, high ones a looser hold on the target.

Molecules are shown by their SMILES. Active and inactive are the calls of the source. No cut-off for these calls is given here. Square brackets hold non-standard residues; d marks the D form. Peptide text beside a SMILES is read from it. * marks the point of attachment. X1 = O=C(COc1ccc(/C=C/C2=[N+]3C(=Cc4ccc(-c5cccs5)n4[B-]3(F)F)C=C2)cc1)*; Propanoyl(3-Pip(4-O-2-BnPh)) = O=C(CCN1CCC(Oc2ccccc2Cc2ccccc2)CC1)*; X3 = Cc1cc(C)n2c1C=C1C=CC(/C=C/c3ccc(OCC(=O)*)cc3)=[N+]1[B-]2(F)F; BODIPY(FL) = CC1=CC(C)=[N+]2C1=Cc1ccc(CCC(=O)*)n1[B-]2(F)F; X2 = O=C(CCC1=[N+]2C(=Cc3ccc(-c4cccs4)n3[B-]2(F)F)C=C1)*; βAla = NCCC(=O)O

The target of data set [1] is T1, Histamine H1 receptor (Homo sapiens, UniProt P35367). Nature of the data set: Binding affinity to human H1R expressed in CHO cells using Fluo-4AM as substrate incubated for 1 hrs by calcium mobilization assay based fluorometric analysis. Type of data set: cell-based. The note with it: filed as antagonist. (In general: Calcium assays in cells follow changes in intracellular calcium, usually with a dye or a luminescent sensor.)

For data set [2], the target named is T1, Histamine H1 receptor. The experiment in a line: Binding affinity to human H1R expressed in CHO cells assessed as shift in histamine-mediated calcium response at 1 uM using Fluo-4AM as a substrate incubated for 1 hrs by calcium mobilization assay based fluorometric analysis. It is filed as cell-based. The note with it: filed as antagonist.
Data set [3] addresses Histamine H4 receptor (Homo sapiens) (UniProt Q9H3N8). The experiment in a line: Binding affinity to NLuc-tagged human H4R expressed in HEK293T cell homogenates at 1 uM using NanoGlo as substrate preincubated for 2 hrs followed by substrate addition measured after 5 min in presence of clobenpropit by NanoBRET saturation binding assay. Particulars: filed as antagonist, time 125.0 min. For orientation: Bioluminescence resonance energy transfer reports proximity on the nanometre scale.

The target in data set [4] is Histamine H3 receptor (Homo sapiens) (UniProt Q9Y5N1). The experiment in a line: Binding affinity to NLuc-tagged human H3R expressed in HEK293T cell homogenates at 1 uM using NanoGlo as substrate preincubated for 2 hrs followed by substrate addition measured after 5 min in presence of clobenpropit by NanoBRET saturation binding assay. The note with it: filed as antagonist, time 125.0 min.

The target in data set [5] is T1, Histamine H1 receptor. Nature of the data set: Binding affinity to human H1R expressed in CHO cells using Fluo-4AM as a substrate incubated for 45 mins by calcium mobilization assay based fluorometric analysis. It is filed as cell-based. The note with it: filed as antagonist.
Data set [6] concerns the target T1, Histamine H1 receptor. Nature of the data set: Binding affinity to NLuc-tagged human H1R expressed in HEK293T cells assessed as dissociation rate constant (koff) using furimazine as substrate measured after 90 mins by NanoBRET binding assay. Type of data set: cell-based. The note with it: filed as antagonist. In short, it runs like this: (§1)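 Live HEK293T cells expressing Nluc-tagged human H1R; fluorescent ligand added at several concentrations and BRET read in real time every min for 90 min at room temperature. kon and koff obtained from association kinetics; mean residence time taken as 1/koff. Values are means ± SEM of 4–5 separate experiments, each in triplicate.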

The target of data set [7] is T1, Histamine H1 receptor. The experiment in a line: Binding affinity to NLuc-tagged human H1R expressed in HEK293T cells assessed as association rate constant (kon) using furimazine as substrate measured after 90 mins by NanoBRET binding assay. Type of data set: cell-based. The note with it: filed as antagonist. The essentials:
as §1

The target in data set [8] is T1, Histamine H1 receptor. The experiment in a line: Binding affinity to NLuc-tagged human H1R expressed in HEK293T cells at assessed as ratio of association rate constant to dissociation rate constant by NanoBRET binding assay. The note with it: filed as antagonist. Type of data set: cell-based. In short, it runs like this: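 Real-time NanoBRET association kinetics on Nluc-H1R HEK293T cells. Several fluorescent ligand concentrations were tested, with BRET read every min for 90 min at room temperature. pKD was derived from kon/koff. Means ± SEM from 4–5 experiments in triplicate.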

Data set [9] deals with T1, Histamine H1 receptor. Nature of the data set: Displacement of VUF13816-based fluorescent ligand 1 from Nluc-tagged human H1R expressed in HEK293T cells assessed as fold change incubated for 2 hrs by NanoBRET competition binding assay. The note with it: filed as antagonist.
Data set [10] deals with T1, Histamine H1 receptor. Nature of the data set: Displacement of VUF13816-based fluorescent ligand 1 from Nluc-tagged human H1R expressed in HEK293T cells incubated for 2 hrs by NanoBRET competition binding assay.
A short description of data set [11]: Drug localization in plasma membrane of chinese hamster CHO cells expressing YFP-tagged H1R at 1 to 25 nM incubated for 30 min by confocal microscopy. Particulars: 0.5 h, 0.025 µM, dose 1-25 nM. Type of data set: ADME, cell membranes, Cricetulus griseus. The essentials:
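CHO cells expressing YFP-tagged H1R were incubated for 30 min at 37 °C with fluorescent ligand at 1, 5, 10 or 25 nM, with or without 10 μM mepyramine pretreatment to define nonspecific binding. Plasma membrane versus intracellular localization was judged by confocal imaging in red and green channels. Three independent experiments.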

T1 sequence (P35367 whole entry): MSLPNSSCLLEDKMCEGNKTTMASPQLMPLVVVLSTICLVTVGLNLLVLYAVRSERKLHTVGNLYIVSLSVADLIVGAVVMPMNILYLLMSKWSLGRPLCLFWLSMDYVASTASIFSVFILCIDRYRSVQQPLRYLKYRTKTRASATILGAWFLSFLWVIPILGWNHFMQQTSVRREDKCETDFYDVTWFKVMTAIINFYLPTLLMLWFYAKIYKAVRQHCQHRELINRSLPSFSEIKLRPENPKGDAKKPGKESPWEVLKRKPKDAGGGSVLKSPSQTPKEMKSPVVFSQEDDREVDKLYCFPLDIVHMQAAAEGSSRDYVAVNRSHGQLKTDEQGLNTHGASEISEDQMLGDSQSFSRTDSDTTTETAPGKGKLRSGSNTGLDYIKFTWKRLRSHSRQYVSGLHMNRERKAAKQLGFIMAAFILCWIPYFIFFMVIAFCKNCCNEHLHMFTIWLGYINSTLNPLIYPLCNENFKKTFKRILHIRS
Chain of Histamine H4 receptor (Homo sapiens) (Q9H3N8 whole entry): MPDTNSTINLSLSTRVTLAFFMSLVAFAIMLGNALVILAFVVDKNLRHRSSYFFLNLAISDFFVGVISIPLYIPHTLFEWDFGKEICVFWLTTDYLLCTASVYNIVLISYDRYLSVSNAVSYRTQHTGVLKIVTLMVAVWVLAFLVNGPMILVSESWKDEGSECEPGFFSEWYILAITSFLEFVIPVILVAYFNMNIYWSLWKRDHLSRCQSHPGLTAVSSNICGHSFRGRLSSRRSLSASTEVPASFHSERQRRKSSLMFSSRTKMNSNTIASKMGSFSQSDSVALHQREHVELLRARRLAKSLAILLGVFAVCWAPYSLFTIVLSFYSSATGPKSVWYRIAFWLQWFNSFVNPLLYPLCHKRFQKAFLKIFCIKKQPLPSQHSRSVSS
Chain of Histamine H3 receptor (Homo sapiens) (Q9Y5N1 whole entry): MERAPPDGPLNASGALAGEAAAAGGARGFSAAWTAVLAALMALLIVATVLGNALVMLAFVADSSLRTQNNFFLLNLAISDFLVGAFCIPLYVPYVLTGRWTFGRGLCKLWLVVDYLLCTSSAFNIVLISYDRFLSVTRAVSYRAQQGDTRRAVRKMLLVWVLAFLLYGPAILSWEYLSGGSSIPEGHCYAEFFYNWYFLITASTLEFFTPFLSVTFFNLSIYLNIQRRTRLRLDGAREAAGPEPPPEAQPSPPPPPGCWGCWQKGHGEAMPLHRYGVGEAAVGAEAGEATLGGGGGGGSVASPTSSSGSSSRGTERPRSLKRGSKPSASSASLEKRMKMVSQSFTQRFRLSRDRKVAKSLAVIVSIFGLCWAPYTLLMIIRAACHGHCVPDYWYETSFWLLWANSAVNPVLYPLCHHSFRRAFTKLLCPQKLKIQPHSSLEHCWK

With `CC(C)[C@H](NC(=O)CCN1CCC(Oc2ccccc2Cc2ccccc2)CC1)C(=O)N[C@@H](CO)C(=O)N[C@@H](CC(N)=O)C(=O)NCCC(=O)N[C@@H](CCCCNC(=O)CCCCC[N+]1=C(/C=C/C=C/C=C2/N(C)c3ccc(S(=O)(=O)[O-])cc3C2(C)C)C(C)(C)c2cc(S(=O)(=O)O)ccc21)C(N)=O`, the pKb on Histamine H1 receptor [1] was found to be 5.33. Also, the outcome on Histamine H1 receptor [2] was Active.
The like results for `C[C@H](NC(=O)[C@H](C)NC(=O)[C@H](Cc1ccccc1)NC(=O)CCN1CCC(Oc2ccccc2Cc2ccccc2)CC1)C(=O)NCCC(=O)N[C@@H](CCCCNC(=O)CCCCC[N+]1=C(/C=C/C=C/C=C2/N(C)c3ccc(S(=O)(=O)[O-])cc3C2(C)C)C(C)(C)c2cc(S(=O)(=O)O)ccc21)C(N)=O` were, in that order, 6.09 and “Active”.
On to `N=C(NCc1ccc(Cl)cc1)SCCCc1c[nH]cn1`, for which the outcome in data set [3] and in data set [4] was Active.
Take `C[C@@H](NC(=O)CCN1CCC(Oc2ccccc2Cc2ccccc2)CC1)C(=O)N[C@H](C)C(=O)N[C@H](C)C(=O)NCCNC(=O)CCCCCNC(=O)COc1ccc(/C=C/C2=[N+]3C(=Cc4ccc(-c5cccs5)n4[B-]3(F)F)C=C2)cc1` (stereo in doubt): on Histamine H1 receptor [5], the pKb was 8.6.
For the molecule `Cc1cc(C)n2c1C=C1C=CC(CCC(=O)NCCCC[C@H](NC(=O)CCNC(=O)[C@H](C)NC(=O)[C@H](C)NC(=O)[C@H](Cc3ccccc3)NC(=O)CCN3CCC(Oc4ccccc4Cc4ccccc4)CC3)C(N)=O)=[N+]1[B-]2(F)F` ({Propanoyl(3-Pip(4-O-2-BnPh))}-FAA[βAla]K(BODIPY(FL))-NH2), the pKb at Histamine H1 receptor [1] was found to be 7.46. Also, the outcome on Histamine H1 receptor [2] was Active.
As for `C[C@H](NC(=O)[C@H](C)NC(=O)[C@H](Cc1ccccc1)NC(=O)CCN1CCC(Oc2ccccc2Cc2ccccc2)CC1)C(=O)NCCC(=O)N[C@@H](CCCCNC(=O)COc1ccc(/C=C/C2=[N+]3C(=Cc4ccc(-c5cccs5)n4[B-]3(F)F)C=C2)cc1)C(N)=O` ({Propanoyl(3-Pip(4-O-2-BnPh))}-FAA[βAla]K(X1)-NH2), the K at Histamine H1 receptor [6] was 0.014 min⁻¹; on Histamine H1 receptor [7], 0.686 10^6/M/min. At Histamine H1 receptor [1], the pKb was 8.59. The outcome at Histamine H1 receptor [2] was Active. For the same molecule, the pKd at Histamine H1 receptor [8] was 7.64.
Regarding `C[C@H](NC(=O)[C@H](C)NC(=O)[C@H](Cc1ccccc1)NC(=O)CCN1CCC(Oc2ccccc2Cc2ccccc2)CC1)C(=O)NCCC(=O)N[C@@H](CCCCNC(=O)CCC1=[N+]2C(=Cc3ccc(-c4cccs4)n3[B-]2(F)F)C=C1)C(N)=O` ({Propanoyl(3-Pip(4-O-2-BnPh))}-FAA[βAla]K(X2)-NH2), the pKb on Histamine H1 receptor [1] was 6.44. Further, the outcome at Histamine H1 receptor [2] was Active.
For the molecule `Cc1cc(C)n2c1C=C1C=CC(/C=C/c3ccc(OCC(=O)NCCCC[C@H](NC(=O)CCNC(=O)[C@H](C)NC(=O)[C@H](C)NC(=O)[C@H](Cc4ccccc4)NC(=O)CCN4CCC(Oc5ccccc5Cc5ccccc5)CC4)C(N)=O)cc3)=[N+]1[B-]2(F)F` ({Propanoyl(3-Pip(4-O-2-BnPh))}-FAA[βAla]K(X3)-NH2), the pKb at Histamine H1 receptor [1] stood at 6.99. The result on Histamine H1 receptor [2] was Active.
As to `CC(C)[C@H](NC(=O)CCN1CCC(Oc2ccccc2Cc2ccccc2)CC1)C(=O)N[C@@H](C)C(=O)N[C@@H](C)C(=O)N[C@H](Cc1ccccc1)C(N)=O` ({Propanoyl(3-Pip(4-O-2-BnPh))}-VAA[dF]-NH2), at Histamine H1 receptor [9], the fold change (FC) was 2.
Take `CC(C)[C@H](NC(=O)CCN1CCC(Oc2ccccc2Cc2ccccc2)CC1)C(=O)N[C@@H](CO)C(=O)N[C@@H](C)C(=O)N[C@H](Cc1ccccc1)C(N)=O` ({Propanoyl(3-Pip(4-O-2-BnPh))}-VSA[dF]-NH2): the fold change (FC) on Histamine H1 receptor [9] was found to be 2.
Regarding `CC(C)[C@H](NC(=O)CCN1CCC(Oc2ccccc2Cc2ccccc2)CC1)C(=O)N[C@@H](CO)C(=O)N[C@@H](CC(N)=O)C(=O)N[C@@H](Cc1ccccc1)C(N)=O` ({Propanoyl(3-Pip(4-O-2-BnPh))}-VSNF-NH2), on Histamine H1 receptor [10], the Ki is 89 nM.
For the molecule `Cc1cc(C)n2c1C=C1C=CC(CCC(=O)NCCCC[C@H](NC(=O)CCNC(=O)[C@H](CC(N)=O)NC(=O)[C@H](CO)NC(=O)[C@@H](NC(=O)CCN3CCC(Oc4ccccc4Cc4ccccc4)CC3)C(C)C)C(N)=O)=[N+]1[B-]2(F)F` ({Propanoyl(3-Pip(4-O-2-BnPh))}-VSN[βAla]K(BODIPY(FL))-NH2), the pKb at Histamine H1 receptor [1] was 6.95. In addition, at Histamine H1 receptor [2], the result was Active.
As to `CC(C)[C@H](NC(=O)CCN1CCC(Oc2ccccc2Cc2ccccc2)CC1)C(=O)N[C@@H](CO)C(=O)N[C@@H](CC(N)=O)C(=O)NCCC(=O)N[C@@H](CCCCNC(=O)COc1ccc(/C=C/C2=[N+]3C(=Cc4ccc(-c5cccs5)n4[B-]3(F)F)C=C2)cc1)C(N)=O` ({Propanoyl(3-Pip(4-O-2-BnPh))}-VSN[βAla]K(X1)-NH2), the K is 0.014 min⁻¹ on Histamine H1 receptor [6] and 0.839 10^6/M/min at Histamine H1 receptor [7]. Moreover, the Drug uptake entry in data set [11] is on record as “Active”. In addition, the pKb on Histamine H1 receptor [1] is 8.56. Moreover, the result at Histamine H1 receptor [2] was Active. Moreover, on Histamine H1 receptor [8], the pKd stood at 7.74.
Regarding `CC(C)[C@H](NC(=O)CCN1CCC(Oc2ccccc2Cc2ccccc2)CC1)C(=O)N[C@@H](CO)C(=O)N[C@@H](CC(N)=O)C(=O)NCCC(=O)N[C@@H](CCCCNC(=O)CCC1=[N+]2C(=Cc3ccc(-c4cccs4)n3[B-]2(F)F)C=C1)C(N)=O` ({Propanoyl(3-Pip(4-O-2-BnPh))}-VSN[βAla]K(X2)-NH2), on Histamine H1 receptor [1], the pKb turned out to be 6.52. The outcome at Histamine H1 receptor [2] was Active.
As for `Cc1cc(C)n2c1C=C1C=CC(/C=C/c3ccc(OCC(=O)NCCCC[C@H](NC(=O)CCNC(=O)[C@H](CC(N)=O)NC(=O)[C@H](CO)NC(=O)[C@@H](NC(=O)CCN4CCC(Oc5ccccc5Cc5ccccc5)CC4)C(C)C)C(N)=O)cc3)=[N+]1[B-]2(F)F` ({Propanoyl(3-Pip(4-O-2-BnPh))}-VSN[βAla]K(X3)-NH2), the pKb on Histamine H1 receptor [1] worked out at 6.96. For the same molecule, the outcome at Histamine H1 receptor [2] was Active.
`CC(C)[C@H](NC(=O)CCN1CCC(Oc2ccccc2Cc2ccccc2)CC1)C(=O)N[C@@H](CO)C(=O)N[C@@H](CO)C(=O)N[C@H](Cc1ccccc1)C(N)=O` ({Propanoyl(3-Pip(4-O-2-BnPh))}-VSS[dF]-NH2): on Histamine H1 receptor [9], the fold change (FC) is 2.
In the case of `CC(C)[C@H](NC(=O)CCN1CCC(Oc2ccccc2Cc2ccccc2)CC1)C(=O)N[C@@H](CO)C(=O)N[C@@H](Cc1ccc(O)cc1)C(=O)N[C@@H](Cc1ccccc1)C(N)=O` ({Propanoyl(3-Pip(4-O-2-BnPh))}-VSYF-NH2), the affinity on Histamine H1 receptor [10], expressed as Ki, was 437 nM.
For the molecule `CC(C)[C@H](NC(=O)CCN1CCC(Oc2ccccc2Cc2ccccc2)CC1)C(=O)N[C@@H](CO)C(=O)N[C@@H](Cc1ccc(O)cc1)C(=O)N[C@H](Cc1ccccc1)C(N)=O` ({Propanoyl(3-Pip(4-O-2-BnPh))}-VSY[dF]-NH2), at Histamine H1 receptor [9], the fold change (FC) worked out at 2.
